Data: ChEMBL document CHEMBL4229382, “Phenylthiazoles with tert-Butyl side chain: Metabolically stable with anti-biofilm activity” (Eur J Med Chem, 2018)
In brackets after ≈: the same amount, converted by molar mass. Activity calls are given as the source filed them. No cut-off for these calls is given here.

How the values were obtained:
[1] = tested on: Staphylococcus epidermidis; test: Antibacterial activity against methicillin-resistant Staphylococcus epidermidis NRS101 after 18 hrs by broth microdilution assay; type: functional; conditions: NRS101, 18 h
Summary of the method: (§1)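 Broth microdilution: inoculum from 0.5 McFarland suspension diluted to about 5 × 10^5 CFU/mL. Media were cation-adjusted Mueller-Hinton broth for staphylococci, brain heart infusion for E. faecium, and tryptone soya broth for E. faecalis, S. pneumoniae and L. monocytogenes.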

Staphylococcus aureus [2] = test: Antibacterial activity against methicillin-resistant Staphylococcus aureus 2658 RCMB after 18 hrs by broth microdilution assay; type: functional; summary of the method: as §1
Enterococcus faecalis [3] = test: Antibacterial activity against vancomycin-resistant Enterococcus faecalis ATCC 51299 after 18 hrs by broth microdilution assay; type: functional; conditions: ATCC 51299, 18 h; summary of the method: as §1
Staphylococcus aureus [4] = test: Antibacterial activity against methicillin-sensitive Staphylococcus aureus ATCC 6538 after 18 hrs by broth microdilution assay; type: functional; conditions: ATCC 6538, 18 h; summary of the method: as §1
Staphylococcus aureus [5] = test: Antibacterial activity against methicillin-sensitive Staphylococcus aureus NRS107 after 18 hrs by broth microdilution assay; type: functional; conditions: NRS107, 18 h; summary of the method: as §1
Staphylococcus aureus [6] = test: Antibacterial activity against methicillin-resistant Staphylococcus aureus NRS119 after 18 hrs by broth microdilution assay; type: functional; conditions: NRS119, 18 h; summary of the method: as §1
Staphylococcus aureus [7] = test: Antibacterial activity against methicillin-resistant Staphylococcus aureus NRS123 USA400 after 18 hrs by broth microdilution assay; type: functional; conditions: NRS123 USA400, 18 h; summary of the method: as §1
Staphylococcus aureus [8] = test: Antibacterial activity against methicillin-resistant Staphylococcus aureus NRS384 USA300 after 18 hrs by broth microdilution assay; type: functional; conditions: NRS384 USA300, 18 h; summary of the method: as §1
Staphylococcus aureus [9] = test: Antibacterial activity against methicillin-resistant Staphylococcus aureus NRS385 after 18 hrs by broth microdilution assay; type: functional; conditions: NRS385, 18 h; summary of the method: as §1
Staphylococcus aureus [10] = test: Antibacterial activity against methicillin-resistant Staphylococcus aureus NRS386 after 18 hrs by broth microdilution assay; type: functional; conditions: NRS386, 18 h; summary of the method: as §1
Staphylococcus aureus [11] = test: Antibacterial activity against vancomycin-resistant Staphylococcus aureus VRS10 after 18 hrs by broth microdilution assay; type: functional; conditions: VRS10, 18 h; summary of the method: as §1
Staphylococcus aureus [12] = test: Antibacterial activity against vancomycin-resistant Staphylococcus aureus VRS12 after 18 hrs by broth microdilution assay; type: functional; conditions: VRS12, 18 h; summary of the method: as §1
Enterococcus faecium [13] = test: Antibacterial activity against vancomycin-resistant Enterococcus faecium ATCC 700221 after 18 hrs by broth microdilution assay; type: functional; conditions: ATCC 700221, 18 h; summary of the method: as §1
Listeria monocytogenes [14] = test: Antibacterial activity against Listeria monocytogenes ATCC 19111 after 18 hrs by broth microdilution assay; type: functional; conditions: ATCC 19111, 18 h
Streptococcus pneumoniae [15] = test: Antibacterial activity against cephalosporin-resistant Streptococcus pneumoniae ATCC 51916 after 18 hrs by broth microdilution assay; type: functional; conditions: ATCC 51916, 18 h; summary of the method: as §1
Streptococcus pneumoniae [16] = test: Antibacterial activity against methicillin-resistant Streptococcus pneumoniae ATCC 700677 after 18 hrs by broth microdilution assay; type: functional; conditions: ATCC 700677, 18 h; summary of the method: as §1
Staphylococcus aureus [17] = test: Antibacterial activity against methicillin-resistant Staphylococcus aureus NRS123 USA400 assessed as reduction in bacterial burden within 6 hrs by time kill assay; type: functional
Summary of the method: (§2)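 Samples taken at 0, 2, 4, 6, 8, 12 and 24 h were serially diluted in PBS, plated on TSA and incubated ≥18 h for viable CFU/mL. DMSO was the negative control; two independent experiments.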

Listeria monocytogenes [18] = test: Selectivity ratio of MBC to MIC for Listeria monocytogenes ATCC 19111; type: functional
Caco-2 = test: Cytotoxicity against human Caco2 cells at 32 ug/ml after 2 hrs by MTS assay; type: cell-based; conditions: caco-2, 2 h
Summary of the method: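 Caco-2 cells grown in DMEM with 20% FBS, non-essential amino acids and penicillin-streptomycin, 37 °C, 5% CO2; exposed in triplicate to compounds (16, 32, 64 µg/mL) for 2 h; MTS added, 4 h further incubation, OD490 read; viability as percent of DMSO-treated controls; two independent experiments.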

Staphylococcus aureus [19] = test: Bactericidal activity against methicillin-sensitive Staphylococcus aureus ATCC 6538 incubated fo 18 hrs followed by re-plating on tryptic soy agar plates at 37 degC for 18 hrs by broth microdilution assay; type: functional; conditions: ATCC 6538, 18 h
Staphylococcus aureus [20] = test: Bactericidal activity against methicillin-sensitive Staphylococcus aureus NRS107 incubated fo 18 hrs followed by re-plating on tryptic soy agar plates at 37 degC for 18 hrs by broth microdilution assay; type: functional; conditions: NRS107, 18 h
Staphylococcus aureus [21] = test: Bactericidal activity against methicillin-resistant Staphylococcus aureus NRS119 incubated fo 18 hrs followed by re-plating on tryptic soy agar plates at 37 degC for 18 hrs by broth microdilution assay; type: functional; conditions: NRS119, 18 h
Staphylococcus aureus [22] = test: Bactericidal activity against methicillin-resistant Staphylococcus aureus NRS123 USA400 incubated fo 18 hrs followed by re-plating on tryptic soy agar plates at 37 degC for 18 hrs by broth microdilution assay; type: functional; conditions: NRS123 USA400, 18 h
Staphylococcus aureus [23] = test: Bactericidal activity against methicillin-resistant Staphylococcus aureus NRS384 USA300 incubated fo 18 hrs followed by re-plating on tryptic soy agar plates at 37 degC for 18 hrs by broth microdilution assay; type: functional; conditions: NRS384 USA300, 18 h
Staphylococcus aureus [24] = test: Bactericidal activity against methicillin-resistant Staphylococcus aureus NRS385 incubated fo 18 hrs followed by re-plating on tryptic soy agar plates at 37 degC for 18 hrs by broth microdilution assay; type: functional; conditions: NRS385, 18 h
Staphylococcus aureus [25] = test: Bactericidal activity against methicillin-resistant Staphylococcus aureus NRS386 incubated fo 18 hrs followed by re-plating on tryptic soy agar plates at 37 degC for 18 hrs by broth microdilution assay; type: functional; conditions: NRS386, 18 h
Staphylococcus aureus [26] = test: Bactericidal activity against vancomycin-resistant Staphylococcus aureus VRS10 incubated fo 18 hrs followed by re-plating on tryptic soy agar plates at 37 degC for 18 hrs by broth microdilution assay; type: functional; conditions: VRS10, 18 h
Staphylococcus aureus [27] = test: Bactericidal activity against vancomycin-resistant Staphylococcus aureus VRS12 incubated fo 18 hrs followed by re-plating on tryptic soy agar plates at 37 degC for 18 hrs by broth microdilution assay; type: functional; conditions: VRS12, 18 h
[28] = tested on: Staphylococcus epidermidis; test: Bactericidal activity against methicillin-resistant Staphylococcus epidermidis NRS101 incubated fo 18 hrs followed by re-plating on tryptic soy agar plates at 37 degC for 18 hrs by broth microdilution assay; type: functional; conditions: NRS101, 18 h
Enterococcus faecalis [29] = test: Bactericidal activity against vancomycin-resistant Enterococcus faecalis ATCC 51299 incubated fo 18 hrs followed by re-plating on tryptic soy agar plates at 37 degC for 18 hrs by broth microdilution assay; type: functional; conditions: ATCC 51299, 18 h
Streptococcus pneumoniae [30] = test: Bactericidal activity against cephalosporin-resistant Streptococcus pneumoniae ATCC 51916 incubated fo 18 hrs followed by re-plating on tryptic soy agar plates at 37 degC for 18 hrs by broth microdilution assay; type: functional; conditions: ATCC 51916, 18 h
Streptococcus pneumoniae [31] = test: Bactericidal activity against methicillin-resistant Streptococcus pneumoniae ATCC 700677 incubated fo 18 hrs followed by re-plating on tryptic soy agar plates at 37 degC for 18 hrs by broth microdilution assay; type: functional; conditions: ATCC 700677, 18 h
Staphylococcus aureus [32] = test: Inhibition of biofilm formation in methicillin-resistant Staphylococcus aureus NRS384 USA300 after 24 hrs by crystal violet staining-based spectrophotometric analysis
Staphylococcus aureus [33] = test: Inhibition of biofilm formation in methicillin-resistant Staphylococcus aureus NRS384 USA300 at 1 time MIC after 24 hrs by crystal violet staining-based spectrophotometric analysis relative to control; parameters: scale not given: the % may be the effect or the level left
Staphylococcus aureus [34] = test: Inhibition of biofilm formation in methicillin-resistant Staphylococcus aureus NRS384 USA300 at 2 times MIC after 24 hrs by crystal violet staining-based spectrophotometric analysis relative to control; parameters: scale not given: the % may be the effect or the level left
Enterococcus faecium [35] = test: Bactericidal activity against vancomycin-resistant Enterococcus faecium ATCC 700221 incubated fo 18 hrs followed by re-plating on tryptic soy agar plates at 37 degC for 18 hrs by broth microdilution assay; conditions: ATCC 700221, 18 h
Staphylococcus aureus [36] = test: Antibacterial activity against methicillin-resistant Staphylococcus aureus NRS123 USA400 assessed as reduction in bacterial growth after 2 to 4 hrs by time kill assay; type: functional, organism-based; summary of the method: as §2
[37] = Safety index, ratio of cytotoxicity against human Caco2 cells at 32 ug/ml after 2 hrs by MTS assay to antibacterial activity against methicillin-resistant Staphylococcus aureus; type: toxicity, cell-based; conditions: Caco-2 cells

Q: Which results are given for Cc1nc(-c2ccc(C(C)(C)C)cc2)sc1-c1ccnc(NC(=N)c2ccccn2)n1?
A: MIC [1]: 64 µg/mL (≈ 149 µM); MIC (Staphylococcus aureus [2]): 0.78 µg/mL (≈ 1.82 µM); MIC (Enterococcus faecalis [3]): 64 µg/mL (≈ 149 µM); MIC (Staphylococcus aureus [4]): 2 µg/mL (≈ 4.67 µM); MIC (Staphylococcus aureus [5]): 64 µg/mL (≈ 149 µM); MIC (Staphylococcus aureus [6]): 4 µg/mL (≈ 9.33 µM); MIC (Staphylococcus aureus [7]): 2 µg/mL (≈ 4.67 µM); MIC (Staphylococcus aureus [8]): 4 µg/mL (≈ 9.33 µM); MIC (Staphylococcus aureus [9]): 4 µg/mL (≈ 9.33 µM); MIC (Staphylococcus aureus [10]): 2 µg/mL (≈ 4.67 µM); MIC (Staphylococcus aureus [11]): 2 µg/mL (≈ 4.67 µM); MIC (Staphylococcus aureus [12]): 4 µg/mL (≈ 9.33 µM); MIC (Enterococcus faecium [13]): 4 µg/mL (≈ 9.33 µM); MIC (Listeria monocytogenes [14]): 2 µg/mL (≈ 4.67 µM); MIC (Streptococcus pneumoniae [15]): 4 µg/mL (≈ 9.33 µM); MIC (Streptococcus pneumoniae [16]): 8 µg/mL (≈ 18.7 µM); Activity (Staphylococcus aureus [17]): 3 log10CFU/ml; Ratio (Listeria monocytogenes [18]): >3; Activity (Caco-2): Toxic; MBC (Staphylococcus aureus [19]): 4 µg/mL (≈ 9.33 µM); MBC (Staphylococcus aureus [20]): > 64 µg/mL; MBC (Staphylococcus aureus [21]): 4 µg/mL (≈ 9.33 µM); MBC (Staphylococcus aureus [22]): 2 µg/mL (≈ 4.67 µM); MBC (Staphylococcus aureus [23]): 4 µg/mL (≈ 9.33 µM); MBC (Staphylococcus aureus [24]): 4 µg/mL (≈ 9.33 µM); MBC (Staphylococcus aureus [25]): 2 µg/mL (≈ 4.67 µM); MBC (Staphylococcus aureus [26]): 4 µg/mL (≈ 9.33 µM); MBC (Staphylococcus aureus [27]): 4 µg/mL (≈ 9.33 µM); MBC [28]: > 64 µg/mL; MBC (Enterococcus faecalis [29]): > 64 µg/mL; MBC (Streptococcus pneumoniae [30]): 4 µg/mL (≈ 9.33 µM); MBC (Streptococcus pneumoniae [31]): 8 µg/mL (≈ 18.7 µM); inhibition (Staphylococcus aureus [32]): Dose-dependent effect; Activity (Staphylococcus aureus [33]): 44%; Activity (Staphylococcus aureus [34]): 49%; MBC (Enterococcus faecium [35]): 32 µg/mL (≈ 74.7 µM)

Q: With Cc1nc(-c2ccc(C(C)(C)C)cc2)sc1-c1ccnc(NC(=N)N2CCOCC2)n1 as the compound, how does the MIC [1] read?
A: The MIC was 4 µg/mL (≈ 9.16 µM).

Q: And the MIC (Staphylococcus aureus [2])?
A: Its MIC is 1.17 µg/mL (≈ 2.68 µM).

Q: And the MIC (Enterococcus faecalis [3])?
A: The MIC was 4 µg/mL (≈ 9.16 µM).

Q: What about the MIC (Staphylococcus aureus [4]) of the same compound?
A: The MIC was 4 µg/mL (≈ 9.16 µM).

Q: And the MIC (Staphylococcus aureus [8])?
A: Its MIC is 4 µg/mL (≈ 9.16 µM).

Q: What about the MIC (Staphylococcus aureus [9]) of the same compound?
A: Its MIC is 4 µg/mL (≈ 9.16 µM).

Q: What about the MIC (Enterococcus faecium [13]) of the same compound?
A: Its MIC is 4 µg/mL (≈ 9.16 µM).

Q: And the Activity (Staphylococcus aureus [36])?
A: Its Activity is “Active”.

Q: What about the Activity (Caco-2) of the same compound?
A: Its Activity is “Non-Toxic”.

Q: And the MBC [28]?
A: Its MBC is 4 µg/mL (≈ 9.16 µM).

Q: And the selectivity ratio at 2 h, 32 ug/ml [37]?
A: The selectivity ratio at 2 h, 32 ug/ml was 8 to 30.

Q: What about the inhibition (Staphylococcus aureus [32]) of the same compound?
A: The inhibition was “Dose-dependent effect”.

Q: And the Activity (Staphylococcus aureus [33])?
A: Its Activity is 18.1%.

Q: What about the Activity (Staphylococcus aureus [34]) of the same compound?
A: Its Activity is 28.3%.

Q: What about the MBC (Enterococcus faecium [35]) of the same compound?
A: The MBC was 8 µg/mL (≈ 18.3 µM).
